The values below come from ChEMBL document CHEMBL4823277, “Novel chalcone-conjugated, multi-flexible end-group coumarin thiazole hybrids as potential antibacterial repressors against methicillin-resistant Staphylococcus aureus” (Eur J Med Chem, 2021).

The structures appear in SMILES notation. In brackets after ≈: the same amount, converted by molar mass.

Common to all, as to type: functional
For experiment [1], the system named is Acinetobacter baumannii. The experiment is described as follows: Antibacterial activity against Acinetobacter baumannii by microbroth dilution method. In general terms: Broth dilution looks for growth in wells or tubes with falling amounts of substance.
The test system of experiment [2] is Staphylococcus aureus. The experiment is described as follows: Antibacterial activity against methicillin-resistant Staphylococcus aureus N315 by microbroth dilution method. The essentials:
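Minimum inhibitory concentration against MRSA N315 determined by micro broth dilution in microdilution plates.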

Experiment [3] relates to Staphylococcus aureus. The experiment is described as follows: Antibacterial activity against Staphylococcus aureus ATCC 25923 by microbroth dilution method.
Experiment [4] concerns Pseudomonas aeruginosa. The experiment is described as follows: Antibacterial activity against Pseudomonas aeruginosa by microbroth dilution method.
In experiment [5] the test system is Escherichia coli. The experiment is described as follows: Antibacterial activity against Escherichia coli ATCC 25922 by microbroth dilution method.
The test system of experiment [6] is Enterococcus faecalis. The experiment is described as follows: Antibacterial activity against Enterococcus faecalis by microbroth dilution method.
For experiment [7], the system named is Klebsiella pneumoniae. The experiment is described as follows: Antibacterial activity against Klebsiella pneumonia by microbroth dilution method.
Experiment [8] deals with Pseudomonas aeruginosa. The experiment is described as follows: Antibacterial activity against Pseudomonas aeruginosa ATCC 27853 by microbroth dilution method.
In experiment [9] the test system is Escherichia coli. The experiment is described as follows: Antibacterial activity against Escherichia coli by microbroth dilution method.
Experiment [10] has as its system Staphylococcus aureus. The experiment is described as follows: Antibacterial activity against Staphylococcus aureus by microbroth dilution method.
For experiment [11], the system named is Staphylococcus aureus. The experiment is described as follows: Antibacterial activity against Staphylococcus aureus ATCC 29213 by microbroth dilution method.

In the case of `O=C(/C(=C/c1c[nH]c2cc(Cl)ccc12)Oc1ccc2c(CN(CCO)CCO)cc(=O)oc2c1)c1nccs1`, the minimum inhibitory concentration (MIC) (usually the smallest concentration in the dilution series that meets the test's criterion for growth inhibition) in experiment [1] was determined as 113 µM (≈ 64 µg/mL); in experiment [2], 57 µM (≈ 32.3 µg/mL); in [3], 57 µM (≈ 32.3 µg/mL); in experiment [4] it was 226 µM (≈ 128 µg/mL); in experiment [5] it was 226 µM (≈ 128 µg/mL); in experiment [6], 57 µM (≈ 32.3 µg/mL). In addition, the MIC in experiment [7] is 57 µM (≈ 32.3 µg/mL); in experiment [8], 113 µM (≈ 64 µg/mL); in experiment [9], 226 µM (≈ 128 µg/mL); in experiment [10], 113 µM (≈ 64 µg/mL); in experiment [11], 57 µM (≈ 32.3 µg/mL).
On to `O=C(/C(=C/c1ccc(F)cc1)Oc1ccc2c(CN(CCO)CCO)cc(=O)oc2c1)c1nccs1`, for which the MIC in experiment [1] is 251 µM (≈ 128 µg/mL); in experiment [2], 125 µM (≈ 63.8 µg/mL); in experiment [3] it was 251 µM (≈ 128 µg/mL); in experiment [4], 1000 µM (≈ 512 µg/mL); in experiment [5], 251 µM (≈ 128 µg/mL); in experiment [6], 125 µM (≈ 63.8 µg/mL). The minimum inhibitory concentration (MIC) was 251 µM (≈ 128 µg/mL) in experiment [7]; 251 µM (≈ 128 µg/mL) in experiment [8]; 1000 µM (≈ 512 µg/mL) in experiment [9]; 125 µM (≈ 63.8 µg/mL) in experiment [10]; 251 µM (≈ 128 µg/mL) in experiment [11].
Take `O=C(/C(=C/c1ccc([N+](=O)[O-])cc1)Oc1ccc2c(CN(CCO)CCO)cc(=O)oc2c1)c1nccs1`: the minimal inhibitory concentration (MIC) was 238 µM (≈ 128 µg/mL) in [1]; 7 µM (≈ 3.76 µg/mL) in experiment [2]; 60 µM (≈ 32.3 µg/mL) in [3]; 476 µM (≈ 256 µg/mL) in [4]; 119 µM (≈ 64 µg/mL) in experiment [5]; 119 µM (≈ 64 µg/mL) in [6]. For the same molecule, the MIC turned out to be 238 µM (≈ 128 µg/mL) in experiment [7]; 238 µM (≈ 128 µg/mL) in experiment [8]; 119 µM (≈ 64 µg/mL) in experiment [9]; 119 µM (≈ 64 µg/mL) in experiment [10]; 119 µM (≈ 64 µg/mL) in [11].
With `O=C(/C(=C/c1ccc(Cl)cc1)Oc1ccc2c(CN(CCO)CCO)cc(=O)oc2c1)c1nccs1`, the minimal inhibitory concentration (MIC) is 243 µM (≈ 128 µg/mL) in [1]; 121 µM (≈ 63.8 µg/mL) in experiment [2]; 243 µM (≈ 128 µg/mL) in [3]; 61 µM (≈ 32.1 µg/mL) in [4]; 486 µM (≈ 256 µg/mL) in experiment [5]; 243 µM (≈ 128 µg/mL) in [6]. Besides, the MIC is 486 µM (≈ 256 µg/mL) in experiment [7]; 243 µM (≈ 128 µg/mL) in experiment [8]; 486 µM (≈ 256 µg/mL) in [9]; 243 µM (≈ 128 µg/mL) in [10]; 243 µM (≈ 128 µg/mL) in experiment [11].
For `CCn1cc(/C=C(\Oc2ccc3c(CN(CCO)CCO)cc(=O)oc3c2)C(=O)c2nccs2)c2ccccc21`, the MIC was 57 µM (≈ 31.9 µg/mL) in experiment [1]; 114 µM (≈ 63.8 µg/mL) in experiment [2]; 7 µM (≈ 3.92 µg/mL) in experiment [3]; 114 µM (≈ 63.8 µg/mL) in experiment [4]; 229 µM (≈ 128 µg/mL) in [5]; 14 µM (≈ 7.84 µg/mL) in experiment [6]. Moreover, the minimal inhibitory concentration (MIC) came out at 229 µM (≈ 128 µg/mL) in [7]; 57 µM (≈ 31.9 µg/mL) in [8]; 229 µM (≈ 128 µg/mL) in [9]; 29 µM (≈ 16.2 µg/mL) in experiment [10]; 57 µM (≈ 31.9 µg/mL) in experiment [11].
For the molecule `O=C(/C(=C/c1c[nH]c2ccccc12)Oc1ccc2c(CN(CCO)CCO)cc(=O)oc2c1)c1nccs1`, the MIC in experiment [1] came to 482 µM (≈ 256 µg/mL); in experiment [2], 15 µM (≈ 7.97 µg/mL); in experiment [3] it was 120 µM (≈ 63.8 µg/mL); in [4], 241 µM (≈ 128 µg/mL); in experiment [5], 241 µM (≈ 128 µg/mL); in experiment [6], 60 µM (≈ 31.9 µg/mL). In addition, the MIC in experiment [7] came out at 60 µM (≈ 31.9 µg/mL); in experiment [8] it was 482 µM (≈ 256 µg/mL); in experiment [9] it was 241 µM (≈ 128 µg/mL); in experiment [10] it was 120 µM (≈ 63.8 µg/mL); in experiment [11] it was 120 µM (≈ 63.8 µg/mL).
With `O=C(/C(=C/c1ccc(Br)cc1)Oc1ccc2c(CN(CCO)CCO)cc(=O)oc2c1)c1nccs1`, the minimum inhibitory concentration (MIC) came to 543 µM (≈ 310 µg/mL) in [1]; 136 µM (≈ 77.7 µg/mL) in experiment [2]; 272 µM (≈ 155 µg/mL) in experiment [3]; 272 µM (≈ 155 µg/mL) in [4]; 543 µM (≈ 310 µg/mL) in [5]; 136 µM (≈ 77.7 µg/mL) in [6]. The MIC in experiment [7] turned out to be 1090 µM (≈ 621 µg/mL); in experiment [8], 1090 µM (≈ 621 µg/mL); in experiment [9] it was 1090 µM (≈ 621 µg/mL); in experiment [10], 68 µM (≈ 38.9 µg/mL); in [11], 272 µM (≈ 155 µg/mL).
On to `O=C(/C(=C/c1ccccc1)Oc1ccc2c(CN(CCO)CCO)cc(=O)oc2c1)c1nccs1`, for which the MIC in experiment [1] was found to be 1040 µM (≈ 512 µg/mL); in experiment [2], 130 µM (≈ 64 µg/mL); in experiment [3], 1040 µM (≈ 512 µg/mL); in experiment [4], 520 µM (≈ 256 µg/mL); in experiment [5], 260 µM (≈ 128 µg/mL); in experiment [6], 130 µM (≈ 64 µg/mL). The MIC in [7] stood at 1040 µM (≈ 512 µg/mL); in [8], 520 µM (≈ 256 µg/mL); in experiment [9], 1040 µM (≈ 512 µg/mL); in experiment [10], 260 µM (≈ 128 µg/mL); in [11], 1040 µM (≈ 512 µg/mL).
Turning to `Cc1ccc(/C=C(\Oc2ccc3c(CN(CCO)CCO)cc(=O)oc3c2)C(=O)c2nccs2)cc1`, the minimum inhibitory concentration (MIC) in experiment [1] is 253 µM (≈ 128 µg/mL); in experiment [2] it was 63 µM (≈ 31.9 µg/mL); in experiment [3], 63 µM (≈ 31.9 µg/mL); in experiment [4], 253 µM (≈ 128 µg/mL); in experiment [5], 126 µM (≈ 63.8 µg/mL); in [6] it was 63 µM (≈ 31.9 µg/mL). For the same molecule, the MIC in experiment [7] came to 63 µM (≈ 31.9 µg/mL); in [8] it was 505 µM (≈ 256 µg/mL); in [9], 16 µM (≈ 8.11 µg/mL); in experiment [10], 126 µM (≈ 63.8 µg/mL); in experiment [11] it was 126 µM (≈ 63.8 µg/mL).
In the case of `Cc1ccc2c(/C=C(\Oc3ccc4c(CN(CCO)CCO)cc(=O)oc4c3)C(=O)c3nccs3)c[nH]c2c1`, the minimal inhibitory concentration (MIC) came to 117 µM (≈ 63.8 µg/mL) in [1]; 117 µM (≈ 63.8 µg/mL) in experiment [2]; 7 µM (≈ 3.82 µg/mL) in [3]; 117 µM (≈ 63.8 µg/mL) in experiment [4]; 235 µM (≈ 128 µg/mL) in experiment [5]; 15 µM (≈ 8.18 µg/mL) in experiment [6]. Further, the MIC in [7] was determined as 235 µM (≈ 128 µg/mL); in experiment [8], 59 µM (≈ 32.2 µg/mL); in experiment [9] it was 235 µM (≈ 128 µg/mL); in experiment [10], 29 µM (≈ 15.8 µg/mL); in experiment [11], 117 µM (≈ 63.8 µg/mL).
`O=C(COc1ccc2c(CN(CCO)CCO)cc(=O)oc2c1)c1nccs1`: the MIC amounted to 633 µM (≈ 256 µg/mL) in experiment [1]; 20 µM (≈ 8.09 µg/mL) in [2]; 633 µM (≈ 256 µg/mL) in experiment [3]; 633 µM (≈ 256 µg/mL) in [4]; 633 µM (≈ 256 µg/mL) in [5]; 316 µM (≈ 128 µg/mL) in [6]. Also, the minimum inhibitory concentration (MIC) is 316 µM (≈ 128 µg/mL) in [7]; 1270 µM (≈ 512 µg/mL) in experiment [8]; 316 µM (≈ 128 µg/mL) in [9]; 316 µM (≈ 128 µg/mL) in experiment [10]; 1270 µM (≈ 512 µg/mL) in [11].
Regarding `O=C(/C(=C/c1ccc(Cl)cc1Cl)Oc1ccc2c(CN(CCO)CCO)cc(=O)oc2c1)c1nccs1`, the minimal inhibitory concentration (MIC) in experiment [1] came to 114 µM (≈ 64 µg/mL); in experiment [2], 7 µM (≈ 3.93 µg/mL); in experiment [3], 456 µM (≈ 256 µg/mL); in [4], 114 µM (≈ 64 µg/mL); in [5], 456 µM (≈ 256 µg/mL); in experiment [6] it was 228 µM (≈ 128 µg/mL). Besides, the minimal inhibitory concentration (MIC) was determined as 228 µM (≈ 128 µg/mL) in experiment [7]; 228 µM (≈ 128 µg/mL) in experiment [8]; 228 µM (≈ 128 µg/mL) in experiment [9]; 228 µM (≈ 128 µg/mL) in [10]; 456 µM (≈ 256 µg/mL) in experiment [11].
Turning to `O=C(/C(=C/c1ccccc1Cl)Oc1ccc2c(CN(CCO)CCO)cc(=O)oc2c1)c1nccs1`, the MIC in experiment [1] stood at 486 µM (≈ 256 µg/mL); in experiment [2] it was 61 µM (≈ 32.1 µg/mL); in [3] it was 486 µM (≈ 256 µg/mL); in experiment [4] it was 486 µM (≈ 256 µg/mL); in experiment [5] it was 243 µM (≈ 128 µg/mL); in experiment [6], 121 µM (≈ 63.8 µg/mL). The MIC in experiment [7] came to 972 µM (≈ 512 µg/mL); in experiment [8], 243 µM (≈ 128 µg/mL); in experiment [9] it was 972 µM (≈ 512 µg/mL); in experiment [10] it was 121 µM (≈ 63.8 µg/mL); in experiment [11], 486 µM (≈ 256 µg/mL).
